{"source": "ChEMBL document CHEMBL1138051", "about": "“Photodynamic therapy agent with a built-in apoptosis sensor for evaluating its own therapeutic outcome in situ” (2006)", "assay_type_in_all_cases": "functional", "key": {"HepG2 [1]": {"system": "HepG2", "experiment": "Viability of human HepG2 cells at 1 uM relative to control by MTT assay", "conditions": "read-out: Survival", "summary_of_the_method": "(§1)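 HepG2 cells seeded 50000/well in complete DMEM and grown overnight at 37 °C. They were then exposed for 20 h to drug in DMEM with 0.8% BSA and rinsed. Cells were kept in dark with no illumination, then incubated 24 h at 37 °C. MTT 0.5 mg/mL was given for 2 h and solubilised in 70% 2-propanol/0.1 M HCl, with A570 read. Viability is relative to untreated cells (100%), 3 wells/condition, 3-8 experiments, mean ± standard error.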"}, "HepG2 [2]": {"system": "HepG2", "experiment": "Viability of human HepG2 cells in presence of 1 J/cm2 light at 1 uM relative to control by MTT assay", "conditions": "HepG2, light or radiation study, read-out: Survival", "summary_of_the_method": "(§2)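 HepG2 cells were plated 50000/well, grown overnight, then loaded 20 h with drug in DMEM/0.8% BSA. After rinsing into complete DMEM they were irradiated with a 670 nm laser at 20 mW/cm2 fluence rate. They were then incubated 24 h at 37 °C, given MTT 0.5 mg/mL for 2 h, solubilised in acidified 2-propanol, and A570 was read. Viability is versus untreated cells (100%), 3 wells/condition, 3-8 experiments, mean ± standard error.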"}, "HepG2 [3]": {"system": "HepG2", "experiment": "Viability of human HepG2 cells in presence of 5 J/cm2 light at 1 uM relative to control by MTT assay", "conditions": "HepG2, light or radiation study, read-out: Survival", "summary_of_the_method": "as §2"}, "HepG2 [4]": {"system": "HepG2", "experiment": "Viability of human HepG2 cells in presence of 7.5 J/cm2 light at 1 uM relative to control by MTT assay", "conditions": "HepG2, light or radiation study, read-out: Survival", "summary_of_the_method": "as §2"}, "HepG2 [5]": {"system": "HepG2", "experiment": "Viability of human HepG2 cells at 5 uM relative to control by MTT assay", "conditions": "read-out: Survival", "summary_of_the_method": "as §1"}, "HepG2 [6]": {"system": "HepG2", "experiment": "Viability of human HepG2 cells in presence of 1 J/cm2 light at 5 uM relative to control by MTT assay", "conditions": "HepG2, light or radiation study, read-out: Survival", "summary_of_the_method": "as §2"}, "HepG2 [7]": {"system": "HepG2", "experiment": "Viability of human HepG2 cells in presence of 5 J/cm2 light at 5 uM relative to control by MTT assay", "conditions": "HepG2, light or radiation study, read-out: Survival", "summary_of_the_method": "as §2"}, "HepG2 [8]": {"system": "HepG2", "experiment": "Viability of human HepG2 cells in presence of 7.5 J/cm2 light at 5 uM relative to control by MTT assay", "conditions": "HepG2, light or radiation study, read-out: Survival", "summary_of_the_method": "as §2"}, "HepG2 [9]": {"system": "HepG2", "experiment": "Viability of human HepG2 cells at 15 uM relative to control by MTT assay", "conditions": "read-out: Survival", "summary_of_the_method": "as §1"}, "HepG2 [10]": {"system": "HepG2", "experiment": "Viability of human HepG2 cells in presence of 1 J/cm2 light at 15 uM relative to control by MTT assay", "conditions": "HepG2, light or radiation study, read-out: Survival", "summary_of_the_method": "as §2"}, "HepG2 [11]": {"system": "HepG2", "experiment": "Viability of human HepG2 cells in presence of 5 J/cm2 light at 15 uM relative to control by MTT assay", "conditions": "HepG2, light or radiation study, read-out: Survival", "summary_of_the_method": "as §2"}, "HepG2 [12]": {"system": "HepG2", "experiment": "Viability of human HepG2 cells in presence of 7.5 J/cm2 light at 15 uM relative to control by MTT assay", "conditions": "HepG2, light or radiation study, read-out: Survival", "summary_of_the_method": "as §2"}, "HepG2 [13]": {"system": "HepG2", "experiment": "Viability of human HepG2 cells at 30 uM relative to control by MTT assay", "conditions": "read-out: Survival", "summary_of_the_method": "as §1"}, "HepG2 [14]": {"system": "HepG2", "experiment": "Viability of human HepG2 cells in presence of 1 J/cm2 light at 30 uM relative to control by MTT assay", "conditions": "HepG2, light or radiation study, read-out: Survival", "summary_of_the_method": "as §2"}, "HepG2 [15]": {"system": "HepG2", "experiment": "Viability of human HepG2 cells in presence of 5 J/cm2 light at 30 uM relative to control by MTT assay", "conditions": "HepG2, light or radiation study, read-out: Survival", "summary_of_the_method": "as §2"}, "HepG2 [16]": {"system": "HepG2", "experiment": "Viability of human HepG2 cells in presence of 7.5 J/cm2 light at 30 uM relative to control by MTT assay", "conditions": "HepG2, light or radiation study, read-out: Survival", "summary_of_the_method": "as §2"}}, "data": [{"smiles": "C=Cc1c(C)c2cc3[nH]c(c4c5nc(cc6nc(cc1[nH]2)C(C)=C6CC)C(C)=C5C(=O)C4)[C@@](C)(CCC(=O)NCC(=O)N[C@@H](CC(=O)O)C(=O)N[C@@H](CCC(=O)O)C(=O)N[C@H](C(=O)N[C@@H](CC(=O)O)C(=O)NCC(=O)N[C@@H](CO)C(=O)NCC(=O)N[C@@H](CCCCNC(=O)CCCN(C)c1ccc(/N=N/c2ccc4nc5ccc(N(CC)CC)cc5[n+](-c5ccccc5)c4c2)cc1)C(=O)O)C(C)C)C3(C)C", "values": [{"measurement": "viability at 1 µM", "setting": "HepG2 [1]", "value": 106, "unit": "%"}, {"measurement": "viability at 1 µM", "setting": "HepG2 [2]", "value": 90, "unit": "%"}, {"measurement": "viability at 1 µM", "setting": "HepG2 [3]", "value": 58, "unit": "%"}, {"measurement": "viability at 1 µM", "setting": "HepG2 [4]", "value": 6, "unit": "%"}, {"measurement": "viability at 5 µM", "setting": "HepG2 [5]", "value": 105, "unit": "%"}, {"measurement": "viability at 5 µM", "setting": "HepG2 [6]", "value": 86, "unit": "%"}, {"measurement": "viability at 5 µM", "setting": "HepG2 [7]", "value": 20, "unit": "%"}, {"measurement": "viability at 5 µM", "setting": "HepG2 [8]", "value": 4, "unit": "%"}, {"measurement": "viability at 15 µM", "setting": "HepG2 [9]", "value": 108, "unit": "%"}, {"measurement": "viability at 15 µM", "setting": "HepG2 [10]", "value": 56, "unit": "%"}, {"measurement": "viability at 15 µM", "setting": "HepG2 [11]", "value": 11, "unit": "%"}, {"measurement": "viability at 15 µM", "setting": "HepG2 [12]", "value": 5, "unit": "%"}, {"measurement": "viability at 30 µM", "setting": "HepG2 [13]", "value": 117, "unit": "%"}, {"measurement": "viability at 30 µM", "setting": "HepG2 [14]", "value": 41, "unit": "%"}, {"measurement": "viability at 30 µM", "setting": "HepG2 [15]", "value": 7, "unit": "%"}, {"measurement": "viability at 30 µM", "setting": "HepG2 [16]", "value": 4, "unit": "%"}]}]}
